Source: PubChem BioAssay (several laboratories)
SENP6 block: SENP6 protease inhibition; inhibition, % at 10 µM; 330,000 tested, 1.8% active; Recombinant SENP6 catalytic domain, aminoluciferin luminescence; Q9GZR1; AID 2599;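 active means inhibition above about 50% at the single tested dose, limit read from the data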;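 further: plate controls were DMSO wells with enzyme for no effect and DMSO wells lacking enzyme for full effect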
SENP7 block: SENP7 protease inhibition | 330,000 tested, 1.5% active | inhibition, % at 5 µM | recombinant SENP7, Z-RLRGG-aminoluciferin luminescence, 40 min;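 active means inhibition above about 50% at the single test dose, limit read from the data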;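 further: plate controls were DMSO with enzyme for no effect and no enzyme buffer wells for full effect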
Target sequence (Q9BQF6 706-1050 limits assumed): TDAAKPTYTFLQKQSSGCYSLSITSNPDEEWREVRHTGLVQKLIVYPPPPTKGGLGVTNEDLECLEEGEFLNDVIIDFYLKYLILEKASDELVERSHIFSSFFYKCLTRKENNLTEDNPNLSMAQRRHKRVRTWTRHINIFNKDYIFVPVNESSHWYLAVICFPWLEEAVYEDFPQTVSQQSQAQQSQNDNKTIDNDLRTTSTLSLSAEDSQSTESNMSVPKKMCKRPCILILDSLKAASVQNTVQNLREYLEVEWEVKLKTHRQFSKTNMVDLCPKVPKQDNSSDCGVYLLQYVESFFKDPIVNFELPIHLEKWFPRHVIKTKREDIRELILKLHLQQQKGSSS
SENP8 block-1: inhibitors of human SENP8 protease; AID 2540; 330,000 tested, 1.2% active; inhibition, % at 10 µM; purified SENP8, Z-RLRGG-aminoluciferin cleavage, luminescence; in the data active means inhibition above about 50%
SENP8 block-2: inhibitors of human SENP8 protease; Q96LD8; recombinant SENP8, Nedd8 substrate fluorescence; inhibition, % at 20 µM; 360,000 tested, 0.64% active; AID 602440; in the data active means inhibition mostly above about 40%, no sharp cut-off; inactive means mostly below about 27%
HSP90 inh: blocks HSP90-mediated luciferase refolding in reticulocyte lysate; AID 1789; Rabbit reticulocyte lysate, luciferase refolding luminescence, 3 h; inhibition, % at 5.6 µM; 290,000 tested, 0.91% active;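 active means inhibition above the screen-wide mean plus 3 SD, computed separately per campaign, cut at about 16% in these data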;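 further: 0% = DMSO wells and 100% = 60 µM geldanamycin wells; inhibitors lower the luminescence because luciferase stays unfolded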
SENP1 FRET inh: blocks the human SENP1 SUMO protease catalytic domain. Q9P0U3. recombinant SENP1 catalytic domain, CyPet-SUMO1-YPet FRET cleavage. AID 624204. inhibition, % at 10 µM. 360,000 tested, 0.21% active;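 active means inhibition at least 30% at 10 µM, raw YFP signal under a set limit, fluorescence ratio 0.5 to 1.5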;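 further: 0% = enzyme with DMSO and 100% = no enzyme wells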
Target sequence (Q9P0U3 419-644 limits assumed): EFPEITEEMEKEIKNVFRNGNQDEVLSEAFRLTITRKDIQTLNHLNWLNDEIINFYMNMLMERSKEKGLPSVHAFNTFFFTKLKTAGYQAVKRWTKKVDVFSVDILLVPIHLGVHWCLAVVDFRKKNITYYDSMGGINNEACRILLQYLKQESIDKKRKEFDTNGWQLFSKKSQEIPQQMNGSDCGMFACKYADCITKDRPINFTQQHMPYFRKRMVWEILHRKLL
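System: Recombinant human SENP1 catalytic domain, His6-tagged | Incubation: Enzyme reaction for 50 min at room temperature, dark | Medium: Tris pH 8 with BME, BSA, NP40 and catalase | Also added: 25 nM SUMO1 FRET substrate | Compound: 10 µM single point, 0.5% DMSO | Measured by: FRET fluorescence in CFP and YFP emission channels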
An asterisk follows results filed as active. Only some compounds are listed: those with a hit (about 2.9% of all), similar ones and a draw of the others.

Results for CNC(C)C#Cc1ccc2oc3cc(C)c(C)cc3c(=O)c2c1 (centres undefined) ?
SENP6 block: 84*; SENP7 block: 43; SENP8 block-1: 69*; SENP8 block-2: -94; SENP1 FRET inh: -31

How did CC(=O)N1CC2(c3ccccc3)CN(C(C)=O)CC(c3ccccc3)(C1)C2=O do in these assays?
SENP6 block: 70*; SENP7 block: 0; SENP8 block-1: 1; SENP8 block-2: 16; HSP90 inh: -1; SENP1 FRET inh: 1

Results for COc1n[nH]c(C(=O)Nc2nc3ccccc3s2)c1[N+](=O)[O-] ?
SENP6 block: 96*; SENP7 block: 92*; SENP8 block-1: 91*; SENP8 block-2: 16; HSP90 inh: -4; SENP1 FRET inh: 0

How did CC1=C(C(=O)c2ccccc2)C(c2ccc(N3CCOCC3)cc2)NC(=O)N1 (centres undefined) do in these assays?
SENP6 block: -17; SENP7 block: 1; SENP8 block-1: -2; SENP8 block-2: -1; HSP90 inh: -1; SENP1 FRET inh: 74*

Results for O=C(CC[C@H]1O[C@@H](n2cnc3c(NC(=O)c4ccccc4)ncnc32)[C@H](O)[C@@H]1O)NCc1ccco1 ?
SENP8 block-2: 22; SENP1 FRET inh: 1

How did C/C(=N\OC(=O)c1ccc(F)cc1)c1ccc(F)c(F)c1 do in these assays?
SENP6 block: 80*; SENP7 block: 92*; SENP8 block-1: 73*; SENP8 block-2: 23; HSP90 inh: 4; SENP1 FRET inh: 5

What do the screens show for `N#Cc1ccccc1S(=O)(=O)N1CCN(C(=O)C2CC(=O)N(c3ccc4c(c3)OCCO4)C2)CC1` (centres undefined)?
SENP6 block: -15; SENP7 block: 5; SENP8 block-1: 1; SENP8 block-2: 13; SENP1 FRET inh: 1

How did CCN(C(=O)CCS(=O)(=O)c1ccc2c(c1)oc(=O)n2C)c1ccc(OC)cc1 do in these assays?
SENP6 block: -12; SENP7 block: 16; SENP8 block-1: -11; SENP8 block-2: -6; HSP90 inh: -5; SENP1 FRET inh: 2

Results for Cc1cccnc1CCNC(=O)c1ccc(OC2CCN(Cc3ccccn3)CC2)cc1 ?
SENP6 block: -18; SENP7 block: 7; SENP8 block-1: -4; SENP8 block-2: 1; HSP90 inh: 14; SENP1 FRET inh: -14

How did COc1ccc(C)cc1Nc1n[n+](-c2ccccc2)c(-c2ccc(N(C)C)cc2)s1 do in these assays?
SENP6 block: -24; SENP7 block: 17; SENP8 block-1: -17; SENP8 block-2: -152; HSP90 inh: -6; SENP1 FRET inh: 41*

What do the screens show for `COc1cc(/C=N/Nc2ccccc2[N+](=O)[O-])cc(OC)c1O`?
SENP6 block: -10; SENP7 block: 19; SENP8 block-1: -23; SENP8 block-2: 31; HSP90 inh: 1; SENP1 FRET inh: 5

What do the screens show for `CC(C)[n+]1ccn(C2=C([O-])c3ccccc3C(=O)/C2=N\S(=O)(=O)c2ccccc2)c1`?
SENP6 block: 43; SENP7 block: 16; SENP8 block-1: 16; SENP8 block-2: 86*; HSP90 inh: 0; SENP1 FRET inh: 0

Results for Cc1cc(Cl)ccc1OC(C)C(=O)NNC(=O)C1CCCCC1C(=O)O (centres undefined) ?
SENP6 block: -9; SENP7 block: 13; SENP8 block-1: 0; SENP8 block-2: 6; HSP90 inh: -4; SENP1 FRET inh: 2

How did Cc1ccc(CSc2nnc(SCC(=O)N/N=C/c3ccc(C(=O)O)cc3)s2)cc1 do in these assays?
SENP6 block: 92*; SENP7 block: 55*; SENP8 block-1: 72*; SENP8 block-2: 10; HSP90 inh: 13; SENP1 FRET inh: 1

How did Cc1ccc(/C=C2\CCC(C3CCCC3)C2=O)cc1 (centres undefined) do in these assays?
SENP6 block: 89*; SENP7 block: 75*; SENP8 block-1: 40; SENP8 block-2: 7; HSP90 inh: -5; SENP1 FRET inh: 4

What do the screens show for `CCOc1cc(/C=C2\N=C(SCC)SC2=O)cc([N+](=O)[O-])c1OC(C)=O`?
SENP6 block: 26; SENP7 block: 3; SENP8 block-1: 27; SENP8 block-2: 36; HSP90 inh: -2; SENP1 FRET inh: 5

What do the screens show for `O=C(N/N=C/c1ccc(O)cc1)c1cccc(C(F)(F)F)c1`?
SENP6 block: -8; SENP7 block: -1; SENP8 block-1: -7; SENP8 block-2: -16; HSP90 inh: -3; SENP1 FRET inh: 3

How did COc1cccc(-c2nn(C)c3sc(C(=O)N4CCOCC4)cc23)c1 do in these assays?
SENP6 block: 9; SENP7 block: 3; SENP8 block-1: 3; SENP8 block-2: -24; HSP90 inh: 27*; SENP1 FRET inh: 4

What do the screens show for `O=C(O)c1ccccc1/C=N/NC(=O)C1CCCCC1`?
SENP6 block: 11; SENP7 block: -1; SENP8 block-1: 0; SENP8 block-2: 6; HSP90 inh: 0; SENP1 FRET inh: 3

What do the screens show for `Cc1ccc(NC(=O)c2ccc3c(c2)C(=O)N(c2ccccc2C)C3=O)nc1`?
SENP6 block: -6; SENP7 block: -9; SENP8 block-1: -2; SENP8 block-2: 7; SENP1 FRET inh: 0

How did c1ccc2c(c1)CCN(c1nc3cc4c(cc3s1)OCO4)C2 do in these assays?
SENP6 block: 88*; SENP7 block: 96*; SENP8 block-1: 94*; SENP8 block-2: -82; HSP90 inh: 3; SENP1 FRET inh: -80

What do the screens show for `CCOc1ccc(C(=O)NCC(=O)NCC(c2ccco2)N2CCCCC2)cc1` (centres undefined)?
SENP6 block: -10; SENP7 block: 9; SENP8 block-1: -4; SENP8 block-2: 4; SENP1 FRET inh: 0

Results for Cc1ccc(C(=O)NCCn2c(N)c(C#N)c3nc4ccccc4nc32)cc1 ?
SENP6 block: 43; SENP7 block: 34; SENP8 block-1: 10; SENP8 block-2: -272; HSP90 inh: -1; SENP1 FRET inh: -28

What do the screens show for `Cc1cc(SCC(=O)NCC2CCCO2)nc2ccccc12` (centres undefined)?
SENP6 block: 5; SENP7 block: -6; SENP8 block-1: -5; SENP8 block-2: -11; HSP90 inh: -3; SENP1 FRET inh: 57*

Results for Cc1cc(/C=N/Nc2ccc([N+](=O)[O-])cn2)c(C)n1-c1ccc(C(=O)O)cc1 ?
SENP6 block: 2; SENP7 block: 2; SENP8 block-1: -4; SENP8 block-2: 50*; HSP90 inh: 0; SENP1 FRET inh: -2

How did COc1cc(/C=C2\N=C3CCCCCN3C2=O)ccc1O do in these assays?
SENP6 block: -26; SENP7 block: -15; SENP8 block-1: -5; SENP8 block-2: -10; HSP90 inh: 1; SENP1 FRET inh: 37*

How did CC1=NN(c2ccc(N)cc2)C(=O)C1 do in these assays?
SENP6 block: 28; SENP7 block: 18; SENP8 block-1: 5; SENP8 block-2: 68*; HSP90 inh: 15; SENP1 FRET inh: -2

What do the screens show for `O=C(Nc1ncccc1O)c1ccc(Cl)c(S(=O)(=O)N2CCCC2)c1`?
SENP8 block-2: 9; SENP1 FRET inh: -2

What do the screens show for `Oc1ccccc1CNc1ccc2c(c1)OCCO2`?
SENP6 block: 12; SENP7 block: 11; SENP8 block-1: 4; SENP8 block-2: 11; HSP90 inh: -1; SENP1 FRET inh: 2

Results for COC(=O)/C(N=Nc1cccc(C(F)(F)F)c1)=C(\C)O ?
SENP6 block: 0; SENP7 block: 3; SENP8 block-1: -3; SENP8 block-2: 49*; HSP90 inh: 0; SENP1 FRET inh: 0
